From ChEMBL document CHEMBL3877264, “Quinolidene-rhodanine conjugates: Facile synthesis and biological evaluation” (Eur J Med Chem, 2017)
Converted amounts (≈) assume the structure as drawn.

Experiments:
[1] = Cytotoxicity against […]-differentiated human THP1 cells assessed as growth inhibition at 100 ug/ml measured after 48 hrs by MTT assay relative to control; assay type: toxicity, cell-based, THP-1; settings: read-out: GI
How it was run: (§1)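 MTT assay with 48 h compound exposure. THP-1 macrophages made by 24 h PMA treatment. Each concentration tested in triplicate in one experiment. % cytotoxicity = (control−test)/(control−blank)×100, with control = cells + DMSO and blank = medium without cells. IC50 from % survival versus concentration plots.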

Bacillus subtilis [2] = assay: Growth inhibition of Bacillus subtilis NCIM 2079 at 30 ug/ml measured after 12 hrs relative to control; assay type: functional; settings: NCIM 2079, 12 h, read-out: GI
How it was run: (§2)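 Bacteria grown in LB at 37 °C and 180 rpm to OD 1. Compounds added to wells, then 0.1% inoculum of 1 OD culture (620 nm). Growth read as OD at 620 nm after 8 h for gram-negative and after 12 h for gram-positive strains.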

[3] = Selectivity index, ratio of GI50 for human PANC1 cells to MIC for Mycobacterium tuberculosis H37Ra ATCC 25177 at dormant stage; assay type: toxicity, cell-based, PANC-1; settings: read-out: Selectivity Index
How it was run: (§3)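 SI is the cell-line GI50 divided by the dormant-stage mycobacterial MIC. […] THP-1 macrophages were PMA-differentiated for 24 h.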

[4] = Selectivity index, ratio of GI50 for human A549 cells to MIC for Mycobacterium tuberculosis H37Ra ATCC 25177 at dormant stage; assay type: toxicity, cell-based; settings: read-out: Selectivity Index; how it was run: as §3
[5] = system: Mycobacterium tuberculosis; assay: Growth inhibition of Mycobacterium bovis BCG ATCC 35743 at dormant stage at 25 ug/ml measured after 12 days by nitrate reductase dye based two fold dilution method relative to control; assay type: functional; settings: BCG str. ATCC 35743, 288 h, read-out: GI
How it was run: (§4)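 M. bovis BCG was grown in Dubos medium and assayed in Mycobacterium pheli minimal medium (pH 6.6), with compounds from DMSO stocks. Incubation lasted 8 days for active and 12 days for dormant cultures. Viability was read by nitrate reductase at 540 nm against cell-free blanks, with vehicle set as 100% growth. Primary screen was at 30, 10 and 3 µg/ml, in triplicate, mean ± SD. MIC was taken from dose-response curves.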

Staphylococcus aureus = assay: Antibacterial activity against of Staphylococcus aureus NCIM 2010 measured after 12 hrs; assay type: functional; settings: NCIM 2010, 12 h; how it was run: as §2
Candida albicans = assay: Antifungal activity against Candida albicans NCIM 3471 by standard agar method; assay type: functional
How it was run: (§5)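 MICs determined by standard agar method; DMSO as solvent control.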

[6] = system: Mycobacterium tuberculosis; assay: Growth inhibition of Mycobacterium tuberculosis H37Ra ATCC 25177 at active stage at 1.56 ug/ml measured after 8 days by XTT dye based two fold dilution method relative to control; assay type: functional; settings: H37Ra ATCC 25177, 192 h, read-out: GI
How it was run: (§6)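 MTB H37Ra was grown in Dubos medium, then exposed in Mycobacterium pheli minimal medium (pH 6.6) to compounds dissolved in DMSO. The assay ended on day 8 (active) or day 12 (dormant). Viable cells were measured by XTT reduction menadione assay at 470 nm, blank-corrected, relative to vehicle control. Triplicates were expressed as mean ± SD. MIC came from dose-response curves.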

Pseudomonas fluorescens = assay: Growth inhibition of Pseudomonas fluorescens NCIM 2036 at 3 ug/ml measured after 8 hrs relative to control; assay type: functional; settings: NCIM 2036, 8 h, read-out: GI; how it was run: as §2
[7] = system: Mycobacterium tuberculosis; assay: Growth inhibition of Mycobacterium bovis BCG ATCC 35743 at dormant stage at 30 ug/ml measured after 12 days by nitrate reductase dye based two fold dilution method relative to control; assay type: functional; settings: BCG str. ATCC 35743, 288 h, read-out: GI; how it was run: as §4
[8] = system: Mycobacterium tuberculosis; assay: Growth inhibition of Mycobacterium tuberculosis H37Ra ATCC 25177 at dormant stage at 50 ug/ml measured after 12 days by XTT dye based two fold dilution method relative to control; assay type: functional; settings: H37Ra ATCC 25177, 288 h, read-out: GI; how it was run: as §6
Escherichia coli [9] = assay: Antibacterial activity against Escherichia coli NCIM 2688 measured after 8 hrs; assay type: functional; settings: NCIM 2688, 8 h; how it was run: as §2
[10] = Cytotoxicity against primary HUVEC measured after 48 hrs by MTT assay; assay type: toxicity, cell-based; settings: human
[11] = Cytotoxicity against human THP1 cells measured after 48 hrs by MTT assay; assay type: toxicity, cell-based, THP-1; how it was run: as §1
[12] = Selectivity index, ratio of GI50 for HUVEC to MIC for Mycobacterium tuberculosis H37Ra ATCC 25177 at dormant stage
[13] = system: Mycobacterium tuberculosis; assay: Growth inhibition of Mycobacterium tuberculosis H37Ra ATCC 25177 at active stage at 100 ug/ml measured after 8 days by XTT dye based two fold dilution method relative to control; assay type: functional; settings: H37Ra ATCC 25177, 192 h, read-out: GI; how it was run: as §6
Escherichia coli [14] = assay: Growth inhibition of Escherichia coli NCIM 2688 at 3 ug/ml measured after 8 hrs relative to control; assay type: functional; settings: NCIM 2688, 8 h, read-out: GI; how it was run: as §2
[15] = Antifungal activity against Fusarium oxysporum NCIM 1332 by standard agar method; assay type: functional; how it was run: as §5
[16] = system: Mycobacterium tuberculosis; assay: Growth inhibition of Mycobacterium tuberculosis H37Ra ATCC 25177 at active stage at 6.25 ug/ml measured after 8 days by XTT dye based two fold dilution method relative to control; assay type: functional; settings: H37Ra ATCC 25177, 192 h, read-out: GI; how it was run: as §6
[17] = Selectivity index, ratio of GI50 for […]-differentiated human THP1 cells to MIC for Mycobacterium tuberculosis H37Ra ATCC 25177 at dormant stage; assay type: toxicity, cell-based, THP-1; settings: read-out: Selectivity Index; how it was run: as §3
Bacillus subtilis [18] = assay: Antibacterial activity against Bacillus subtilis NCIM 2079 measured after 12 hrs; assay type: functional; settings: NCIM 2079, 12 h; how it was run: as §2
[19] = system: Mycobacterium tuberculosis; assay: Growth inhibition of Mycobacterium bovis BCG ATCC 35743 at dormant stage at 50 ug/ml measured after 12 days by nitrate reductase dye based two fold dilution method relative to control; assay type: functional; settings: BCG str. ATCC 35743, 288 h, read-out: GI; how it was run: as §4
[20] = Cytotoxicity against human PANC1 cells measured after 48 hrs by MTT assay; assay type: toxicity, cell-based, PANC-1
[21] = system: Mycobacterium tuberculosis; assay: Growth inhibition of Mycobacterium bovis BCG ATCC 35743 at dormant stage at 6.25 ug/ml measured after 12 days by nitrate reductase dye based two fold dilution method relative to control; assay type: functional; settings: BCG str. ATCC 35743, 288 h, read-out: GI; how it was run: as §4
[22] = system: Mycobacterium tuberculosis; assay: Growth inhibition of Mycobacterium bovis BCG ATCC 35743 at dormant stage at 100 ug/ml measured after 12 days by nitrate reductase dye based two fold dilution method relative to control; assay type: functional; settings: BCG str. ATCC 35743, 288 h, read-out: GI; how it was run: as §4
[23] = Cytotoxicity against human PANC1 cells assessed as growth inhibition at 100 ug/ml measured after 48 hrs by MTT assay relative to control; assay type: toxicity, cell-based, PANC-1; settings: read-out: GI
[24] = system: Mycobacterium tuberculosis; assay: Growth inhibition of Mycobacterium tuberculosis H37Ra ATCC 25177 at dormant stage at 100 ug/ml measured after 12 days by XTT dye based two fold dilution method relative to control; assay type: functional; settings: H37Ra ATCC 25177, 288 h, read-out: GI; how it was run: as §6
[25] = Cytotoxicity against human THP1 cells assessed as growth inhibition at 100 ug/ml measured after 48 hrs by MTT assay relative to control; assay type: toxicity, cell-based, THP-1; settings: read-out: GI; how it was run: as §1
[26] = system: Mycobacterium tuberculosis; assay: Growth inhibition of Mycobacterium tuberculosis H37Ra ATCC 25177 at dormant stage measured after 12 days by XTT dye based two fold dilution method; assay type: functional; settings: H37Ra ATCC 25177, 288 h; how it was run: as §6
Bacillus subtilis [27] = assay: Growth inhibition of Bacillus subtilis NCIM 2079 at 3 ug/ml measured after 12 hrs relative to control; assay type: functional; settings: NCIM 2079, 12 h, read-out: GI; how it was run: as §2
[28] = system: Mycobacterium tuberculosis; assay: Growth inhibition of Mycobacterium tuberculosis H37Ra ATCC 25177 at active stage measured after 8 days by XTT dye based two fold dilution method; assay type: functional; settings: H37Ra ATCC 25177, 192 h; how it was run: as §6

SMILES | inhibition at 48 h, 100 ug/ml [1] | inhibition of growth at 30 µg/mL (Bacillus subtilis [2]) | inhibition of growth at 25 µg/mL [5] | MIC (Staphylococcus aureus) | MIC (Candida albicans) | inhibition of growth at 1.56 µg/mL [6] | inhibition of growth at 3 µg/mL (Pseudomonas fluorescens) | inhibition of growth at 30 µg/mL [7] | inhibition of growth at 50 µg/mL [8] | MIC (Escherichia coli [9]) | GI50 at 48 h [10] | GI50 at 48 h [11] | inhibition of growth at 100 µg/mL [13] | inhibition of growth at 3 µg/mL (Escherichia coli [14]) | MIC [15] | inhibition of growth at 6.25 µg/mL [16] | MIC (Bacillus subtilis [18]) | inhibition of growth at 50 µg/mL [19] | GI50 at 48 h [20] | inhibition of growth at 6.25 µg/mL [21] | further results
Cc1cccc2cc(/C=C3\SC(=S)NC3=O)c(Cl)nc12 | 2.58% | 6.66% | 101% | > 30 µg/mL | 200 µg/mL (≈ 623 µM) | 29.6% | 16.9% | 60.5% | 99.8% | > 30 µg/mL | > 100 µg/mL | > 100 µg/mL | 113% | 26.2% | 200 µg/mL (≈ 623 µM) | 48.4% | > 30 µg/mL | 100% | > 100 µg/mL | 62.9% | selectivity ratio [3]: 7.8; selectivity ratio [4]: 7.8; Selectivity Index [12]: 7.8; selectivity ratio [17]: 7.8; inhibition of growth at 100 µg/mL [22]: 95%; inhibition at 48 h, 100 ug/ml [23]: 30.9%; inhibition of growth at 100 µg/mL [24]: 104%; inhibition at 48 h, 100 ug/ml [25]: 13.2%; IC50 [26]: 7.6 µg/mL (≈ 23.7 µM); IC90 [26]: 12.9 µg/mL (≈ 40.2 µM); inhibition of growth at 3 µg/mL (Bacillus subtilis [27]): 3.54%; IC50 [28]: 4.8 µg/mL (≈ 15 µM); IC90 [28]: 18.2 µg/mL (≈ 56.7 µM)
O=C(O)CN1C(=O)/C(=C/c2cc3cc(F)ccc3nc2Cl)SC1=S | 14.5% | -5.15% | 99.8% | > 30 µg/mL | 50 µg/mL (≈ 131 µM) | -22.9% | 6.76% | 28.2% | 83.2% | > 30 µg/mL | > 100 µg/mL | > 100 µg/mL | 100% | -2.27% | 25 µg/mL (≈ 65.3 µM) | 11.3% | > 30 µg/mL | 99.8% | > 100 µg/mL | 100% | inhibition of growth at 100 µg/mL [22]: 98.2%; inhibition at 48 h, 100 ug/ml [23]: 20.8%; inhibition of growth at 100 µg/mL [24]: 119%; inhibition at 48 h, 100 ug/ml [25]: 27.6%; IC50 [26]: > 30 µg/mL; IC90 [26]: > 30 µg/mL; inhibition of growth at 3 µg/mL (Bacillus subtilis [27]): -1.39%; IC50 [28]: > 30 µg/mL; IC90 [28]: > 30 µg/mL
